# FLuc stim CS: firefly luciferase counter-screen for stimulation assays; activation factor at 10 µM; ATPlite luciferase biochemical, luminescence, 10 min; 0 = ATP-free wells, 1 = DMSO control; 200,000 tested, under 10 active; AID 1027;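 active = luciferase activation factor, scaled between plate controls, of at least 2 with compound at 10 µM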
# Target sequence (P08659 whole entry, looked up): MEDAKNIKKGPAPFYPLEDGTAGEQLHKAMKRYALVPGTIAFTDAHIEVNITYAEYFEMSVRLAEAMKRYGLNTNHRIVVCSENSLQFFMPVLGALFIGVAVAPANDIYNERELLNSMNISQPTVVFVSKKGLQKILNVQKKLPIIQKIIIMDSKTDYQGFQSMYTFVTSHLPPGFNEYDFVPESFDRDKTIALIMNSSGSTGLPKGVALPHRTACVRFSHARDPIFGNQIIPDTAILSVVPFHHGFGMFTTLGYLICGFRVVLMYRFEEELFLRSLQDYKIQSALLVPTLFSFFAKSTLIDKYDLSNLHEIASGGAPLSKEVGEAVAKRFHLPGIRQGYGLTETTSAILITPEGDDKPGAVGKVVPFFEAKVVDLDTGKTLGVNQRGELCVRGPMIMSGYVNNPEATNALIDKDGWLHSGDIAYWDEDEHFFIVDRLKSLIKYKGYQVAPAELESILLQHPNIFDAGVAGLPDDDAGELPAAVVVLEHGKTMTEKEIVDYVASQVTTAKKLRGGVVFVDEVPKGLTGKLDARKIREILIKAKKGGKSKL
#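 Material: Luciferase/luciferin reagent mix | Doses: Test compounds dosed from 2 mM stocks in 100% DMSO | Timing: 10 min incubation after luciferase reagent addition, room temperature | Measured by: Luminescence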
# Platelet DG rel: platelet dense granule release activity | human platelet-rich plasma, SFLLRN dense granule ATP release, luminescence | 0.22% of 300,000 active | AID 1663 | inhibition, %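 (compounds screened at 7.5 µM in platelet-rich plasma)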;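 active = mean replicate score, as percent of positive control, at or above 50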
# FLuc inhib CS: Photinus pyralis luciferase inhibition counter-screen; P08659; ATPLite firefly luciferase biochemical luminescence, 10 min; inhibition, % at 10 µM; 1.5% of 200,000 active;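 active = inhibition above about 50% when tested at 10 µM, limit read from the data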
# PPC-1+TRAIL kill: kills PPC-1 cancer cells in the presence of TRAIL; PPC-1 cells + TRAIL, ATPLite viability luminescence; cell killing (% activity), % at 4 µM or 5 µM; 0.41% of 220,000 active;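 active = cell killing above 50% in the first pass at 4 µM, then a duplicate retest at 5 µM averaging 50% or more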;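 also: plate controls were cells with TRAIL plus DMSO for no effect and medium-only wells lacking cells for full effect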
# C8 TRAIL sens: sensitizes caspase-8 expressing cells to TRAIL; inhibition (viability loss, TRAIL sensitization), % at 10 µM; 1% of 360,000 active; AID 624354; NB7+C8 cells + TRAIL, ATPlite viability luminescence;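 active = compounds causing at least 50% loss of cell viability in the single-dose screen, relative to plate controls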
# The depositor's hits bear a star; / = not tested or not shown. In the library only some 1.6% were active in any assay of this set; here they are far more common.
SMILES,FLuc stim CS,Platelet DG rel,FLuc inhib CS,PPC-1+TRAIL kill,C8 TRAIL sens
c1ccc(OCCNc2ccn3nc(-c4cccs4)cc3n2)cc1,/,/,/,/,-0.7
O=C(NCCN1CCOCC1)c1cc(-c2ccc(F)cc2)nc2ccccc12,/,38.7,/,/,5.9
COC(=O)C[C@H]1C=C[C@H](NC(=O)Nc2ccccc2)[C@@H](CO)O1,/,/,/,/,-16.1
Cc1cc2nc3ccc(N(C)C)cc3nc2cc1N,/,-2.1,/,/,51.5*
CCC[C@H]1CN(c2ccccc2)C(=O)[C@@H]1CC(=O)NC,/,/,/,/,9.2
CCCCCc1ccc(OCCC[n+]2ccccc2)c(CCCCC)c1,/,-4.9,/,46.1,30.1
CCOC(=O)c1sc(NC(=S)NC(=O)c2ccccc2)nc1C,0.6,7.6,37.4,7.8,12.1
CCCCSc1nnc(-c2cc3c(C(F)(F)F)nn(C)c3s2)n1C,1,-1.1,-3.6,9.4,-9.9
Cc1ccnc(NC(=S)NC(=O)c2ccco2)c1,0.4,-10.7,61.4*,26.7,52.8*
Cc1ccc(/C=N/N=C/c2ccc(C)cc2)cc1,0.9,-2.9,12.5,18.2,-3.9
CCCCCCCCN1C(=O)[C@H](CC(=O)NCc2ccccc2)C[C@@]2(C(=O)OC)CCCCC=C12,/,/,/,/,12.5
Cc1c(C(=O)Nc2ccccc2)csc1-c1ccccc1,0.2,29.7,82.4*,42.1,66.9*
Nc1c(N(CCC2=CCCCC2)C(=O)COc2ccc(F)cc2)c(=O)[nH]c(=O)n1Cc1ccccc1,/,/,/,/,72.5*
COc1ccc(N/C=C\C(=O)c2ccc(C)cc2)cc1OC,0.8,2.6,16.1,10.3,4.0
Cc1cccc(/C=C/C(=O)c2ccc(N3CCOCC3)cc2)c1,0.8,-2.5,22.4,-7.1,/
COc1ccc(NC(=O)c2cccc(OS(=O)(=O)N(C)C)c2)cc1,0.5,0.8,53.6*,45.5,44.0
Cn1cc([C@]2(O)C(=O)Nc3ccc(Br)cc32)c2ccccc21,/,/,/,/,-15.5
Cn1cc(S(=O)(=O)N2CCOCC2)cc1C(=O)Nc1ccc(Cl)cc1,/,99.1*,/,/,-14.2
O=C(Nc1ccc(Cl)cn1)c1ccc2c(Cl)c3c(nc2c1)CCC3,/,1.9,/,47.0,56.7*
C#CCSc1nnc(-c2cc3c(C(F)(F)F)nn(C)c3s2)n1C,1,-3.2,-0.1,-6.2,89.4*
COc1ccc(C(=O)C=Cc2ccc3c(c2)OCO3)cc1OC,/,/,/,/,-0.7
O=C(Nc1cccc(-n2cnnn2)c1)c1cc(Cl)nc(Cl)c1,/,-3.7,/,/,-9.0
Cc1ccc(NC2=CC(=O)C(=O)c3ccccc32)cc1,0.7,4.5,31.2,48.9,91.1*
Cc1c(/C=C/C(=O)c2ccccc2)cnn1C,0.6,0.6,42.0,31.3,-4.5
O=C(Cc1ccccc1[N+](=O)[O-])NCc1ccc(Cl)cc1Cl,0.4,-13.0,59.2*,38.2,27.3
SMILES,FLuc stim CS,Platelet DG rel,FLuc inhib CS,PPC-1+TRAIL kill,C8 TRAIL sens
CC1CCN(c2ccc(-c3cccc(NC(=O)C(F)(F)F)c3)nn2)CC1,/,1.6,/,/,97.4*
COC(=O)C[C@H]1CC[C@H](NC(=O)Nc2ccccc2F)[C@@H](CO)O1,/,/,/,/,-6.1
C/C(=N\NC(=O)c1ccc(O)cc1)c1cccc(NC(=O)c2ccc(Cl)cc2)c1,/,18.2,/,/,65.8*
CCOC(=O)c1cc(-c2cccc(O)c2)oc1C,/,/,/,/,-0.1
S=C(Nc1ccc(Cl)cc1)c1nc2ccccc2[nH]1,0.3,-4.3,66.3*,25.6,69.1*
O=C(CCc1ccccc1)Nc1nncs1,1,58.9*,-1.7,11.0,-0.6
Cc1ccc(NC(=O)N2CCc3ccccc3C2)cc1,0.8,-4.5,17.7,31.9,15.6
c1ccc(-c2noc(-c3ccc4ccccc4c3)n2)nc1,0,24.5,96.5*,23.9,87.3*
C#CCNC(=O)c1cc2c(Br)ccc(Br)c2nc1N,/,/,/,/,1.3
Cn1c(-c2ccc(N)cc2)nc2ccccc21,0.8,/,19.2,12.0,13.7
CCN1CCN(C(=O)c2ccc(-c3nc4ccccc4s3)s2)CC1,0.7,4.7,34.2,9.7,24.4
c1ccc(COc2ncnc3c2ncn3CCCNCC(c2ccccc2)c2ccccc2)cc1,/,/,/,/,63.1*
N/C(=N\OC(=O)CCC1CCCC1)c1ccncc1,0.7,-1.8,29.5,23.2,-3.8
Cc1ccccc1Nc1c(-c2ccc(N3CCOCC3)cc2)nc2cnccn12,/,0.3,/,34.0,47.8*
CCOc1cc(C(=O)Nc2cc(C)ccn2)cc(OCC)c1OCC,1,-2.3,-0.5,5.6,7.3
O=C1c2ccccc2C(O)N1CCN1CCOCC1 (stereo not drawn),1.1,53.1*,-6.6,15.1,-4.5
C/C(=N/NC(=O)c1cc2ccccc2cc1O)c1ccco1,/,19.1,/,/,55.3*
Cc1ccc(Nc2c(-c3ccc(N4CCOCC4)cc3)nc3ncccn23)cc1,1,0.9,-1.8,13.5,-1.2
CCc1nnc(NC(=O)CSc2ccc(-c3ccc(C)cc3)nn2)s1,0.4,8.7,55.2*,40.5,41.6
Cc1c(/C=C/C(=O)c2ccc(Cl)s2)cnn1C,0.4,6.6,62.5*,13.8,-4.9
Cc1cnc(NC(=O)C2COc3ccccc3O2)s1 (stereo not drawn),0.5,-4.5,51.9*,11.5,19.3
CN(/N=C/c1ccncc1)C1=NCCN1,/,-6.4,/,/,9.3
COc1cccc(/C=C/C(=O)OCC(=O)NCc2ccco2)c1OC,1,0.2,0.2,13.5,-8.5
Cn1c(=O)c2cc(NC(=O)NCc3ccccc3)ccc2n1Cc1cccc(C(F)(F)F)c1,/,/,/,/,0.8
COc1ccc(/C=N/N=C(\N)c2nonc2N)cc1,0.5,67.5*,51.8*,10.4,18.3
SMILES,FLuc stim CS,Platelet DG rel,FLuc inhib CS,PPC-1+TRAIL kill,C8 TRAIL sens
CCOc1ccc(/C=C2\CCc3ccccc3C2=O)cc1,/,16.2,/,35.2,77.0*
Cc1cccc(NC(=O)c2onc3c2CCCC3)c1C,0.7,4.0,29.6,-4.2,21.5
Cc1cc(C(=O)COC(=O)c2cccnc2Cl)c(C)n1C,/,/,/,/,64.2*
N/C(=N\OC(=O)CC1CCCCC1)c1cccnc1,0.4,1.3,64.6*,41.2,16.7
COCCNC(=O)/C(C#N)=C/c1cc(C)n(C2CCCCC2)c1C,0.3,-1.1,71.8*,42.7,49.4
CCCCCCCCCCCCCCCC[n+]1ccc(/C=N/O)cc1,1,/,-0.7,70.2*,18.5
CCCn1c(Nc2nc3ccccc3n2C)nc2ccccc21,1,-4.4,-3.2,7.2,52.6*
COc1cc(/C=N/N=C(\N)c2nonc2N)cc(OC)c1O,/,15.8,/,7.8,-1.7
OC(c1cc(F)cc(Cl)c1)c1ncc(-c2ccc3ccccc3c2)[nH]1 (stereo not drawn),/,/,/,/,6.8
Cc1ccccc1NC(=O)c1onc2c1CCCC2,0.4,8.7,62.8*,15.8,22.6
